From ChEMBL document CHEMBL1123963, “Conformational preference for the binding of biaryl substrates and inhibitors to the active site of phenylethanolamine N-methyltransferase” (J Med Chem, 1988)

How the values were obtained:
[1] = biological target: T1, Phenylethanolamine N-methyltransferase (Bos taurus, UniProt P10938); assay: In vitro inhibition of compound towards phenylethanolamine N-methyltransferase(PNMT) isolated from bovine adrenal glands
T1 sequence (P10938 whole entry): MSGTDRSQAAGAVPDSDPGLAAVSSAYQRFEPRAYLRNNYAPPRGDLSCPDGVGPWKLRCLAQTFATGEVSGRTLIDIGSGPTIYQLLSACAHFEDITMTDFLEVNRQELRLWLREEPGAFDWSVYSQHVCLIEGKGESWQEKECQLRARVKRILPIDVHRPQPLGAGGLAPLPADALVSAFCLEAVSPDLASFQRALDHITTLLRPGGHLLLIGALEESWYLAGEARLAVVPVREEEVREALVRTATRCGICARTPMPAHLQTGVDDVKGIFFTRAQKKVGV
Method in brief: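 Inhibition was measured on bovine adrenal PNMT partially purified through the isoelectric precipitation step. The radiochemical assay used phosphate buffer (pH 8.0) with unlabeled and [methyl-3H]AdoMet, 30 min at 37 °C. It was quenched with pH 10 borate buffer and extracted into toluene-isoamyl alcohol (7:3). Ki came from at least three inhibitor concentrations with phenylethanolamine as the variable substrate; compounds were tested as hydrochloride salts.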

[2] = Activity of the substrate is measured as the ratio of 100*Vmax/Km
Method in brief: (§1)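 Bovine adrenal PNMT, purified through the isoelectric precipitation step, was used. The radiochemical assay contained phosphate buffer (pH 8.0), unlabeled AdoMet, [methyl-3H]AdoMet and enzyme, incubated 30 min at 37 °C. It was stopped with borate buffer (pH 10) and extracted into toluene-isoamyl alcohol (7:3). Km and Vmax came from at least five concentrations of the variable substrate; compounds were tested as hydrochloride salts.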

[3] = substrate: NCC(O)c1ccc(-c2ccccc2)cc1; assay: (§2) In vitro enzyme kinetics (PNMT)of the compound expressed as turnover rate isolated from bovine adrenal glands; method in brief: as §1
[4] = substrate: NCC(O)c1cccc(-c2ccccc2)c1; assay: as §2; method in brief: as §1
[5] = substrate: NCC(O)c1ccc2c(c1)Cc1ccccc1-2; assay: as §2; method in brief: as §1
[6] = substrate: NCC(O)c1cccc2c1Cc1ccccc1-2; assay: as §2; method in brief: as §1
[7] = substrate: NC[C@@H](O)c1ccccc1; assay: as §2; method in brief: as §1
[8] = substrate: NCC(O)c1ccc(-c2ccccc2)cc1; assay: (§3) In vitro enzyme kinetics (PNMT) of the compound expressed as Michaelis constant isolated from bovine adrenal glands; method in brief: as §1
[9] = substrate: NCC(O)c1ccc2c(c1)Cc1ccccc1-2; assay: as §3; method in brief: as §1
[10] = substrate: NCC(O)c1cccc2c1Cc1ccccc1-2; assay: as §3; method in brief: as §1
[11] = substrate: NC[C@@H](O)c1ccccc1; assay: as §3; method in brief: as §1

Molecule: CC(N)c1cccc2c1Cc1ccccc1-2 (stereo unspecified)
- Ki [1]: 4.14 µM

Molecule: NCC(O)c1ccc2c(c1)Cc1ccccc1-2 (stereo unspecified)
- Ratio [2]: 6.7

Molecule: NCC(O)c1cccc2c1Cc1ccccc1-2 (stereo unspecified)
- Ratio [2]: 0.015

Molecule: NCC(O)c1ccc(-c2ccccc2)cc1 (stereo unspecified)
- Ratio [2]: 5.2

Molecule: CC(N)c1ccc2c(c1)Cc1ccccc1-2 (stereo unspecified)
- Ki [1]: 185 µM

Molecule: NC[C@@H](O)c1ccccc1
- Ratio [2]: 3.1

Molecule: NCC(O)c1cccc(-c2ccccc2)c1 (stereo unspecified)
- Ratio [2]: 0.07

B1: Phenylethanolamine N-methyltransferase (Bos taurus), P10938 (protein)
chain: T1 sequence (P10938 whole entry)
- Vmax (nM min-1 (mg of protein)-1) [3]: 4.3
- Vmax (nM min-1 (mg of protein)-1) [4]: 0.46
- Vmax (nM min-1 (mg of protein)-1) [5]: 1.76
- Vmax (nM min-1 (mg of protein)-1) [6]: 0.046
- Vmax (nM min-1 (mg of protein)-1) [7]: 2.2
- Km [8]: 82 µM
- Km [9]: 26.3 µM
- Km [10]: 297 µM
- Km [11]: 70 µM
